Experimental data: ChEMBL document CHEMBL1136633, “Synthesis and thrombolytic activity of fibrinogen fragment related cyclopeptides” (Bioorg Med Chem Lett, 2003)
Where a SMILES comes first, the peptide text is derived from it.

Tests used:
Rattus norvegicus [1] = test: In vivo thrombolytic activity at a dose of 5.0 mg in male rat; type: functional
Method in brief: (§1)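 Rat arterial-venous shunt. Arterial blood (1.0 mL) from the right carotid was collected onto a stainless steel helix for 15 min to form a thrombus, which was weighed. The helix was placed in a heparin-filled (50 IU/mL in NS) polyethylene shunt to the left jugular vein. Heparin was injected, then compound. Blood circulated 90 min and the helix was reweighed. Readout was thrombus mass reduction; N=8, NS vehicle, ANOVA.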

[2] = In vitro stability to pepsin promoting hydrolysis after 64h incubation time; type: ADME; details: read-out: Degradation
Method in brief: (§2)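 Test compound (10 mg) dissolved in 1 mL phosphate buffer pH 8, then 0.5 mg pepsin or trypsin added. Mixture held at 37 °C. Remaining compound was measured hourly by HPLC using 25% CH₃OH in water with 0.1% CF₃COOH, and percent degradation was derived.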

[3] = In vitro stability to trypsin promoting hydrolysis after 84 hr incubation time; type: ADME; details: read-out: Degradation; method in brief: as §2
[4] = In vitro stability to pepsin promoting hydrolysis after 84 hr incubation time; type: ADME; details: read-out: Degradation; method in brief: as §2
[5] = In vitro stability to trypsin promoting hydrolysis after 64h incubation time; type: ADME; details: read-out: Degradation; method in brief: as §2
[6] = In vitro stability to trypsin promoting hydrolysis after 2 hr incubation time; type: ADME; details: read-out: Degradation; method in brief: as §2
[7] = In vitro stability to pepsin promoting hydrolysis after 1 hr incubation time; type: ADME; details: read-out: Degradation; method in brief: as §2
[8] = In vitro stability to trypsin promoting hydrolysis after 1 hr incubation time; type: ADME; details: read-out: Degradation; method in brief: as §2
[9] = In vitro stability to pepsin promoting hydrolysis after 2 hr incubation time; type: ADME; details: read-out: Degradation; method in brief: as §2
Rattus norvegicus [10] = test: In vivo thrombolytic activity at a dose of 20.0 mg in male rat; type: functional; method in brief: as §1
[11] = In vitro stability to trypsin promoting hydrolysis after 8 hr incubation time; type: ADME; details: read-out: Degradation; method in brief: as §2
Rattus norvegicus [12] = test: In vivo thrombolytic activity at a dose of 10.0 mg in male rat; type: functional; method in brief: as §1
[13] = In vitro stability to pepsin promoting hydrolysis after 8 hr incubation time; type: ADME; details: read-out: Degradation; method in brief: as §2

metabolised at 64 h [2] [%] | metabolised at 84 h [3] [%] | metabolised at 84 h [4] [%] | metabolised at 64 h [5] [%] | metabolised at 2 h [6] [%] | metabolised at 1 h [7] [%] | metabolised at 1 h [8] [%] | metabolised at 2 h [9] [%] | metabolised at 8 h [11] [%] | metabolised at 8 h [13] [%] | Structure (SMILES) | Activity (Rattus norvegicus [1]) [mg] | also measured
– | – | – | – | – | – | – | – | – | – | C[C@@H]1NC(=O)[C@@H](CCCCN)NC(=O)[C@H](CCCCN)NC(=O)[C@@H](CCCN=C(N)N)NC(=O)[C@@H]2CCCN2C1=O | 6.13 | –
– | – | – | – | – | – | – | – | – | – | C[C@@H]1NC(=O)[C@@H](CCCN=C(N)N)NC(=O)[C@@H]2CCCN2C(=O)[C@H](C)NC(=O)[C@@H](CCCCN)NC1=O | 10.62 | –
0 | 20 | 10 | 0 | – | – | – | – | – | – | C[C@@H]1NC(=O)[C@H](CCCCN)NC(=O)CNC(=O)[C@H](CCCN=C(N)N)NC(=O)[C@@H]2CCCN2C1=O | – | –
– | – | – | – | 77 | 56 | 25 | 75 | 98 | 93 | C[C@H](NC(=O)[C@@H]1CCCN1C(=O)[C@H](CCCN=C(N)N)NC(=O)CN)C(=O)N[C@@H](CCCCN)C(=O)O (H-GRPAK-OH) | 9.31 | Activity (Rattus norvegicus [10]): 16.81 mg; Activity (Rattus norvegicus [12]): 13.17 mg
– | – | – | – | – | – | – | – | – | – | C[C@@H]1NC(=O)[C@@H](CCCCN)NC(=O)CNC(=O)[C@@H](CCCN=C(N)N)NC(=O)[C@@H]2CCCN2C1=O | 11.86 | Activity (Rattus norvegicus [10]): 18.88 mg; Activity (Rattus norvegicus [12]): 17.31 mg
– | – | – | – | 95 | 10 | 79 | 50 | 99 | 98 | C[C@H](N)C(=O)N[C@@H](CCCN=C(N)N)C(=O)N1CCC[C@H]1C(=O)N[C@@H](C)C(=O)N[C@@H](CCCCN)C(=O)O (H-ARPAK-OH) | 6.07 | –
0 | 35 | 30 | 0 | – | – | – | – | – | – | C[C@@H]1NC(=O)[C@H](CCCCN)NC(=O)[C@H](CCCCN)NC(=O)[C@H](CCCN=C(N)N)NC(=O)[C@@H]2CCCN2C1=O | – | –
– | – | – | – | – | – | – | – | – | – | C[C@@H]1NC(=O)[C@@H](CCCCN)NC(=O)[C@H](CCC(N)=O)NC(=O)[C@@H](CCCN=C(N)N)NC(=O)[C@@H]2CCCN2C1=O | 9.68 | –
– | – | – | – | 70 | 50 | 30 | 80 | 96 | 95 | C[C@H](NC(=O)[C@@H]1CCCN1C(=O)[C@H](CCCN=C(N)N)NC(=O)[C@@H](N)CCCCN)C(=O)N[C@@H](CCCCN)C(=O)O (H-KRPAK-OH) | 0.28 | –
– | – | – | – | 72 | 45 | 20 | 78 | 95 | 92 | C[C@H](NC(=O)[C@@H]1CCCN1C(=O)[C@H](CCCN=C(N)N)NC(=O)[C@@H](N)CCC(N)=O)C(=O)N[C@@H](CCCCN)C(=O)O (H-QRPAK-OH) | 7.02 | –
0 | 20 | 25 | 0 | – | – | – | – | – | – | C[C@@H]1NC(=O)[C@H](CCCCN)NC(=O)[C@H](CCC(N)=O)NC(=O)[C@H](CCCN=C(N)N)NC(=O)[C@@H]2CCCN2C1=O | – | –
0 | 38 | 40 | 0 | – | – | – | – | – | – | C[C@@H]1NC(=O)[C@H](CCCN=C(N)N)NC(=O)[C@@H]2CCCN2C(=O)[C@H](C)NC(=O)[C@H](CCCCN)NC1=O | – | –
